We go through one compound from ChEMBL document CHEMBL3352511, “Pyrrole-3-carboxamides as potent and selective JAK2 inhibitors” (Bioorg Med Chem, 2014).

Active and inactive are the calls of the source. The calls are words filed in the database; no cut-off is given here.

A short description of series [1]: Oral bioavailability in Balb nu/nu mouse at 10 mg/kg. The class given is ADME, organism-based. The conditions noted are these: in vivo. Put shortly:
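Overnight-fasted male Nu/Nu mice, single oral dose in 0.5% methocel, three mice. Saphenous vein blood taken at predose, 0.083, 0.5, 1, 6 and 24 h. Plasma obtained by centrifugation at 10,000g, 3 min, 4 °C, stored at -80 °C, then analysed by LC/MS/MS.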

The test system of series [2] is SET-2. The experiment in a line: Inhibition of STAT5 phosphorylation in human SET2 cells xenografted in SCID mouse assessed as tumor growth inhibition at 30 mg/kg, po as single dose measured at 1 to 3 hrs post treatment. Format: functional, organism-based. The arrangement: dose 30 mg/kg. The method, boiled down: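 SET-2 s.c. xenografts in irradiated female SCID mice were given one oral dose. Tumours were collected at several post-treatment times, 3 animals per time. Tumour lysates were western blotted for P-STAT5 and P-STAT3, with GAPDH as loading control.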
A general note: In xenograft studies the graft and the host belong to different species.

Series [3] has as its target T1, Serine/threonine-protein kinase TAO1 (Homo sapiens) (UniProt Q7L7X3).
T1 sequence (whole entry): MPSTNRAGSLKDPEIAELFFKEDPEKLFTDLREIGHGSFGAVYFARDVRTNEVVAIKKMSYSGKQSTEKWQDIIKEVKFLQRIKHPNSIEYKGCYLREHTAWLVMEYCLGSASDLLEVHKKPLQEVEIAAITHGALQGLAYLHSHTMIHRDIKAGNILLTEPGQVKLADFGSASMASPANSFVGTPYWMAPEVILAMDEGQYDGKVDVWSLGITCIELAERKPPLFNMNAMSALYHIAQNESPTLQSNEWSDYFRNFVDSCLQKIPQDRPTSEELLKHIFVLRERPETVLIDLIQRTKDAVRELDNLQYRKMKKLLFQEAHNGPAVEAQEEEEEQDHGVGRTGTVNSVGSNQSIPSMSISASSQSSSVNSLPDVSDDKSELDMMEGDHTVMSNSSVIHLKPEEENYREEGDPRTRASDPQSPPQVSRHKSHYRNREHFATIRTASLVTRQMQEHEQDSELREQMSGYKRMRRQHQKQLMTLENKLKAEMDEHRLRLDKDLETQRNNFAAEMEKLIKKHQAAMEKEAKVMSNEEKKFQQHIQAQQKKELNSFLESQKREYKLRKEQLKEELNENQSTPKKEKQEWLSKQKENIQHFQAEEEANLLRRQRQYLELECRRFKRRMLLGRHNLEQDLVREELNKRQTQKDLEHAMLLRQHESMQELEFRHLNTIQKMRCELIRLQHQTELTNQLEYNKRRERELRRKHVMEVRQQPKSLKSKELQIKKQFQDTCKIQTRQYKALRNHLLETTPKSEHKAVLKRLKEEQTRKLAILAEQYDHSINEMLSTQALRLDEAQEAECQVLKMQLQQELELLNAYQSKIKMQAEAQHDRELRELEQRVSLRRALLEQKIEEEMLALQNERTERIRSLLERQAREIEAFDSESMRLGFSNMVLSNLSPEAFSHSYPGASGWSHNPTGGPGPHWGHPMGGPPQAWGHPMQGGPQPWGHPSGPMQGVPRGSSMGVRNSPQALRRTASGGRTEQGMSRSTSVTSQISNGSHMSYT
The experiment in a line: Inhibition of human TAOK1 at 0.1 uM. The method, boiled down:
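KINOMEscan active-site-directed competition binding panel of 442 human kinases, compound tested at 0.1 µM. Primary screen results expressed as % Ctrl, where lower values mean stronger binding.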

The nature of series [4]: Clearance in Balb nu/nu mouse at 10 mg/kg, iv. Format: ADME, organism-based. More on the design: dose 10 mg/kg, route intravenous. The conditions noted are these: in vivo. Put shortly: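 Overnight-fasted male Nu/Nu mice, single intravenous dose in 10% Tween 80 in 5% dextrose, three mice. Saphenous vein blood taken at predose, 0.083, 0.5, 1, 6 and 24 h. Plasma obtained by centrifugation at 10,000g, 3 min, 4 °C, stored at -80 °C, then analysed by LC/MS/MS.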

A short description of series [5]: Antitumor activity against human SET2 cells xenografted in SCID mouse assessed as tumor growth inhibition at 15 mg/kg, po bid for 10 consecutive days. The class given is functional. The conditions noted are these: SET-2, read-out: TGI. Put shortly:
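Female SCID mice, 5–6 weeks old, given 200 Rads whole-body gamma irradiation, then inoculated s.c. with 10^7 SET-2 cells. Dosing by mouth started at 100-200 mm³ tumours; controls received vehicle (0.5% methocel). Seven animals per study.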

For series [6], the system named is SET-2. The experiment in a line: Effect on total STAT3 level in human SET2 cells at 0.08 to 10 uM after 2 hrs by SDS-PAGE analysis. The class given is functional, cell-based. The method, boiled down: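 SET-2 cells were grown in RPMI 1640 with 10% FBS at 37 °C, 5% CO₂, and exposed to compound or DMSO for 2 h at 37 °C. Cells were washed in cold PBS and lysed in RIPA buffer. Equal lysate amounts went through SDS-PAGE and nitrocellulose transfer, then 5% milk/TBST blocking and overnight 4 °C probing for total STAT3/STAT5 and phospho-STAT, with ECL detection.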

As usually defined, the bioavailability is the share of a dose that reaches the circulation, judged against a reference dose that is usually intravenous. Low values mean little systemic uptake, high ones much systemic uptake. Broadly, the inhibition is the percentage by which the read-out fell short of the control. What is called clearance is the volume of plasma or blood freed of the substance per unit of time. A high value points to efficient removal. Take `NC(=O)c1cc(-c2ccnc(N)n2)[nH]c1-c1cc(C(F)(F)F)ccc1Cl`: the bioavailability in series [1] came out at 31%. Also, the inhibition entry in series [2] is “Active”. This compound had an inhibition in series [3] of 1%. Further, in series [4], the clearance was determined as 16.2 mL/min/kg. Besides, the inhibition in vivo at 15 mg/kg in series [5] amounted to 50%. Also, the outcome in series [6] was inactive.
